Assay results: ChEMBL document CHEMBL1142894, “Preparation of 5-aryl-3-alkylthio-l,2,4-triazoles and corresponding sulfones with antiinflammatory-analgesic activity” (Bioorg Med Chem, 2007)
Activity calls are given as the source filed them. The calls are words filed in the database; no cut-off is given here.

What was measured:
[1] = test system: Mus musculus; test: Antiinflammatory activity against carrageenan-induced paw edema in Swiss albino mouse assessed as swelling thickness at 100 mg/kg, po after 90 mins; type: functional
In short: (§1)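 Oral dosing in 0.5% CMC; vehicle to controls. Then carrageenan (0.5 mg/25 ll, freshly suspended in 154 mM saline) injected into the right hind paw subplantar tissue; saline into the left paw. Right-left footpad thickness difference measured by dial gauge calliper every 90 min over 6 h. Inhibition % is relative to vehicle control. n = 6; mean ± SEM.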

[2] = test system: Mus musculus; test: Antiinflammatory activity against carrageenan-induced paw edema in Swiss albino mouse assessed as swelling thickness at 100 mg/kg, po after 180 mins; type: functional; in short: as §1
[3] = test system: Mus musculus; test: Antiinflammatory activity against carrageenan-induced paw edema in Swiss albino mouse assessed as swelling thickness at 100 mg/kg, po after 270 mins; type: functional; in short: as §1
[4] = test system: Mus musculus; test: Antiinflammatory activity against carrageenan-induced paw edema in Swiss albino mouse assessed as swelling thickness at 100 mg/kg, po after 360 mins; type: functional; in short: as §1
[5] = test system: Mus musculus; test: Inhibition of carrageenan-induced paw edema in Swiss albino mouse at 100 mg/kg, po after 90 mins relative to control; type: functional; conditions: 1.5 h; in short: as §1
[6] = test system: Mus musculus; test: Inhibition of carrageenan-induced paw edema in Swiss albino mouse at 100 mg/kg, po after 180 mins relative to control; type: functional; conditions: 3 h; in short: as §1
[7] = test system: Mus musculus; test: Inhibition of carrageenan-induced paw edema in Swiss albino mouse at 100 mg/kg, po after 270 mins relative to control; type: functional; conditions: 4.5 h; in short: as §1
[8] = test system: Mus musculus; test: Inhibition of carrageenan-induced paw edema in Swiss albino mouse at 100 mg/kg, po after 360 mins relative to control; type: functional; conditions: 6 h; in short: as §1
[9] = test system: Mus musculus; test: Analgesic activity against p-benzoquinone-induced abdominal constriction in Swiss albino mouse assessed as number of writhings at 25 mg/kg, po; type: functional, Abdomen
In short: (§2)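 Test samples given orally in 0.5% CMC; vehicle to controls. 60 min later, 2.5% (v/v) p-benzoquinone in distilled water, 0.1 ml/10 g, given i.p. Mice housed singly; writhes counted for 15 min starting 5 min after injection. Activity is % change from vehicle controls. n = 6; mean ± SEM.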

[10] = test system: Mus musculus; test: Analgesic activity against p-benzoquinone-induced abdominal constriction in Swiss albino mouse assessed as number of writhings at 50 mg/kg, po; type: functional, Abdomen; in short: as §2
[11] = test system: Mus musculus; test: Analgesic activity against p-benzoquinone-induced abdominal constriction in Swiss albino mouse assessed as number of writhings at 100 mg/kg, po; type: functional, Abdomen; in short: as §2
[12] = test system: Mus musculus; test: Analgesic activity against p-benzoquinone-induced abdominal constriction in Swiss albino mouse assessed as number of writhings at 200 mg/kg, po; type: functional, Abdomen; in short: as §2
[13] = test system: Mus musculus; test: Inhibition of p-benzoquinone-induced writhing in Swiss albino mouse at 25 mg/kg, po relative to control; type: functional
In short: (§3)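 Mice, n = 6 per group, dosed orally with a suspension in 0.5% sodium CMC. 60 min later, 0.1 ml/10 g of 2.5% […] p-benzoquinone in distilled water given ip. Abdominal writhes counted per animal for 15 min, starting 5 min after injection. Expressed as % change in mean writhing count versus vehicle controls.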

[14] = test system: Mus musculus; test: Inhibition of p-benzoquinone-induced writhing in Swiss albino mouse at 50 mg/kg, po relative to control; type: functional; in short: as §3
[15] = test system: Mus musculus; test: Inhibition of p-benzoquinone-induced writhing in Swiss albino mouse at 100 mg/kg, po relative to control; type: functional; in short: as §3
[16] = test system: Mus musculus; test: Inhibition of p-benzoquinone-induced writhing in Swiss albino mouse at 200 mg/kg, po relative to control; type: functional; in short: as §3
[17] = test system: Mus musculus; test: Gastric-ulcerogenic effect in Swiss albino mouse assessed as lesions at 25 mg/kg, po; type: functional, organism-based; design: dose 25 mg/kg
In short: (§4)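 Mice killed under deep ether anesthesia 3 h after the writhing test; the oral dose in 0.5% CMC was the one used in that test. Stomachs removed, opened along the great curvature and examined under a dissecting microscope for lesions or bleeding. Reported as ratio of ulceration; n = 6.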

[18] = test system: Mus musculus; test: Gastric-ulcerogenic effect in Swiss albino mouse assessed as lesions at 50 mg/kg, po; type: functional, organism-based; design: dose 50 mg/kg; in short: as §4
[19] = test system: Mus musculus; test: Gastric-ulcerogenic effect in Swiss albino mouse assessed as lesions at 100 mg/kg, po; type: functional, organism-based; design: dose 100 mg/kg; in short: as §4
[20] = test system: Mus musculus; test: Antiinflammatory activity against carrageenan-induced paw edema in Swiss albino mouse assessed as swelling thickness at 25 mg/kg, po after 90 mins; type: functional; in short: as §1
[21] = test system: Mus musculus; test: Antiinflammatory activity against carrageenan-induced paw edema in Swiss albino mouse assessed as swelling thickness at 25 mg/kg, po after 180 mins; type: functional; in short: as §1
[22] = test system: Mus musculus; test: Antiinflammatory activity against carrageenan-induced paw edema in Swiss albino mouse assessed as swelling thickness at 25 mg/kg, po after 270 mins; type: functional; in short: as §1
[23] = test system: Mus musculus; test: Antiinflammatory activity against carrageenan-induced paw edema in Swiss albino mouse assessed as swelling thickness at 25 mg/kg, po after 360 mins; type: functional; in short: as §1
[24] = test system: Mus musculus; test: Antiinflammatory activity against carrageenan-induced paw edema in Swiss albino mouse assessed as swelling thickness at 50 mg/kg, po after 180 mins; type: functional; in short: as §1
[25] = test system: Mus musculus; test: Antiinflammatory activity against carrageenan-induced paw edema in Swiss albino mouse assessed as swelling thickness at 50 mg/kg, po after 270 mins; type: functional; in short: as §1
[26] = test system: Mus musculus; test: Antiinflammatory activity against carrageenan-induced paw edema in Swiss albino mouse assessed as swelling thickness at 50 mg/kg, po after 360 mins; type: functional; in short: as §1
[27] = test system: Mus musculus; test: Antiinflammatory activity against carrageenan-induced paw edema in Swiss albino mouse assessed as swelling thickness at 200 mg/kg, po after 90 mins; type: functional; in short: as §1
[28] = test system: Mus musculus; test: Antiinflammatory activity against carrageenan-induced paw edema in Swiss albino mouse assessed as swelling thickness at 200 mg/kg, po after 180 mins; type: functional; in short: as §1
[29] = test system: Mus musculus; test: Antiinflammatory activity against carrageenan-induced paw edema in Swiss albino mouse assessed as swelling thickness at 200 mg/kg, po after 270 mins; type: functional; in short: as §1
[30] = test system: Mus musculus; test: Antiinflammatory activity against carrageenan-induced paw edema in Swiss albino mouse assessed as swelling thickness at 200 mg/kg, po after 360 mins; type: functional; in short: as §1
[31] = test system: Mus musculus; test: Inhibition of carrageenan-induced paw edema in Swiss albino mouse at 25 mg/kg, po after 90 mins relative to control; type: functional; conditions: 1.5 h; in short: as §1
[32] = test system: Mus musculus; test: Inhibition of carrageenan-induced paw edema in Swiss albino mouse at 25 mg/kg, po after 180 mins relative to control; type: functional; conditions: 3 h; in short: as §1
[33] = test system: Mus musculus; test: Inhibition of carrageenan-induced paw edema in Swiss albino mouse at 25 mg/kg, po after 270 mins relative to control; type: functional; conditions: 4.5 h; in short: as §1
[34] = test system: Mus musculus; test: Inhibition of carrageenan-induced paw edema in Swiss albino mouse at 25 mg/kg, po after 360 mins relative to control; type: functional; conditions: 6 h; in short: as §1
[35] = test system: Mus musculus; test: Inhibition of carrageenan-induced paw edema in Swiss albino mouse at 50 mg/kg, po after 90 mins relative to control; type: functional; conditions: 1.5 h
In short: (§5)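 Mice, n = 6 per group. Test agent given orally as a suspension in 0.5% sodium CMC in distilled water; controls received vehicle only. Afterwards, 0.5 mg/25 ll carrageenan in saline (154 mM NaCl) injected subplantar into the right hind paw, saline into the left. Right-minus-left footpad thickness measured by dial gauge caliper every 90 min for 6 h. Inhibition is relative to vehicle-control group means.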

[36] = test system: Mus musculus; test: Inhibition of carrageenan-induced paw edema in Swiss albino mouse at 50 mg/kg, po after 180 mins relative to control; type: functional; conditions: 3 h; in short: as §1
[37] = test system: Mus musculus; test: Inhibition of carrageenan-induced paw edema in Swiss albino mouse at 50 mg/kg, po after 270 mins relative to control; type: functional; conditions: 4.5 h; in short: as §5
[38] = test system: Mus musculus; test: Inhibition of carrageenan-induced paw edema in Swiss albino mouse at 50 mg/kg, po after 360 mins relative to control; type: functional; conditions: 6 h; in short: as §5
[39] = test system: Mus musculus; test: Inhibition of carrageenan-induced paw edema in Swiss albino mouse at 200 mg/kg, po after 90 mins relative to control; type: functional; conditions: 1.5 h; in short: as §1
[40] = test system: Mus musculus; test: Inhibition of carrageenan-induced paw edema in Swiss albino mouse at 200 mg/kg, po after 180 mins relative to control; type: functional; conditions: 3 h; in short: as §1
[41] = test system: Mus musculus; test: Inhibition of carrageenan-induced paw edema in Swiss albino mouse at 200 mg/kg, po after 270 mins relative to control; type: functional; conditions: 4.5 h; in short: as §1
[42] = test system: Mus musculus; test: Inhibition of carrageenan-induced paw edema in Swiss albino mouse at 200 mg/kg, po after 360 mins relative to control; type: functional; conditions: 6 h; in short: as §1
[43] = test system: Mus musculus; test: Acute toxicity in Swiss albino mouse assessed as lethal effect at 25 mg/kg/day, po after 72 hrs; type: organism-based; design: route oral; conditions: in vivo
In short: (§6)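 Oral single dose suspended in 0.5% carboxymethylcellulose, given after a 24 h fast; food and water returned 1 h after dosing. Vehicle-only controls. Mice observed at 1 h, then once daily for 72 h, for toxic signs and mortality.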

[44] = test system: Mus musculus; test: Acute toxicity in Swiss albino mouse assessed as lethal effect at 50 mg/kg/day, po after 72 hrs; type: organism-based; design: route oral; conditions: in vivo; in short: as §6
[45] = test system: Mus musculus; test: Acute toxicity in Swiss albino mouse assessed as lethal effect at 100 mg/kg/day, po after 72 hrs; type: organism-based; design: route oral; conditions: in vivo; in short: as §6
[46] = test system: Mus musculus; test: Acute toxicity in Swiss albino mouse assessed as lethal effect at 200 mg/kg/day, po after 72 hrs; type: organism-based; design: route oral; conditions: in vivo; in short: as §6
[47] = test system: Mus musculus; test: Antiinflammatory activity against carrageenan-induced paw edema in Swiss albino mouse assessed as swelling thickness at 50 mg/kg, po after 90 mins; type: functional; in short: as §1

## CCS(=O)(=O)c1nc(-c2ccccc2)n[nH]1
[1]
  Activity: 33.2 10^-2mm
[2]
  Activity: 35.2 10^-2mm
[3]
  Activity: 39.2 10^-2mm
[4]
  Activity: 43.5 10^-2mm
[5]
  inhibition in vivo at 100 mg/kg: 25.9%
[6]
  inhibition in vivo at 100 mg/kg: 31.7%
[7]
  inhibition in vivo at 100 mg/kg: 33.3%
[8]
  inhibition in vivo at 100 mg/kg: 36.8%
[9]
  Activity: 38.2
[10]
  Activity: 26.7
[11]
  Activity: 27.5
[12]
  Activity: 48.5
[13]
  inhibition in vivo at 25 mg/kg: 25.7%
[14]
  inhibition in vivo at 50 mg/kg: 48.1%
[15]
  inhibition in vivo at 100 mg/kg: 41.9%
[16]
  inhibition in vivo at 200 mg/kg: 5.6%
[17]
  Activity: Active
[18]
  Activity: Active
[19]
  Activity: Active
[20]
  Activity: 48.6 10^-2mm
[21]
  Activity: 54.9 10^-2mm
[22]
  Activity: 58.1 10^-2mm
[23]
  Activity: 62.4 10^-2mm
[24]
  Activity: 41.3 10^-2mm
[25]
  Activity: 44.6 10^-2mm
[26]
  Activity: 44.2 10^-2mm
[27]
  Activity: 47.9 10^-2mm
[28]
  Activity: 52.3 10^-2mm
[29]
  Activity: 57.6 10^-2mm
[30]
  Activity: 65.2 10^-2mm
[31]
  inhibition in vivo at 25 mg/kg: 8.6%
[32]
  inhibition in vivo at 25 mg/kg: 7.7%
[33]
  inhibition in vivo at 25 mg/kg: 10.3%
[34]
  inhibition in vivo at 25 mg/kg: 13.3%
[35]
  inhibition in vivo at 50 mg/kg: 26.3%
[36]
  inhibition in vivo at 50 mg/kg: 30.5%
[37]
  inhibition in vivo at 50 mg/kg: 31.2%
[38]
  inhibition in vivo at 50 mg/kg: 38.6%
[39]
  inhibition in vivo at 200 mg/kg: 9.9%
[40]
  inhibition in vivo at 200 mg/kg: 11.9%
[41]
  inhibition in vivo at 200 mg/kg: 11.1%
[42]
  inhibition in vivo at 200 mg/kg: 9.4%
[43]
  Activity: Non-toxic
[44]
  Activity: Non-toxic
[45]
  Activity: Non-toxic
[46]
  Activity: Non-toxic
[47]
  Activity: 39.2 10^-2mm
